Test results: PMC2774623 (Biochemistry, 2008)

Target: CK2α catalytic subunit
Assay: SPR
Type: binding, human
Details: for kd (s^−1) × 10^−3: SPR BIAcoreX, CK2α coupled to CM5 chip, 25 °C, HBS pH 7.4, Langmuir 1:1 model; for association constant ka (as printed in text): SPR, binding to CK2α, unit not given
How it was run: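 Recombinant human CK2α, expressed in E. coli, amine-coupled to a CM5 chip (1600 RU). Mouse NBD1 analyte, wild type or ΔF508, at 15 μM, flowed at 10 μL/min, 25 °C, in HBS (10 mM Hepes pH 7.4, 150 mM NaCl, 3 mM EDTA, 0.005% P20). Blank-surface response subtracted; rate constants fitted to a 1:1 binding model.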

kd (s^−1) × 10^−3	association constant ka (as printed in text)	Molecule
0.335 s^−1 × 10^−3	0.135 × 10^3	NBD1 wt: purified wild-type recombinant murine NBD1 of CFTR (spanning sequence 389−673) (protein) TTGIIMENVTAFWEEGFGELLEKVQQSNGDRKHSSDENNVSFSHLCLVGNPVLKNINLNIEKGEMLAITGSTGSGKTSLLMLILGELEASEGIIKHSGRVSFCSQFSWIMPGTIKENIIFGVSYDEYRYKSVVKACQLQQDITKFAEQDNTVLGEGGVTLSGGQRARISLARAVYKDADLYLLDSPFGYLDVFTEEQVFESCVCKLMANKTRILVTSKMEHLRKADKILILHQGSSYFYGTFSELQSLRPDFSSKLMGYDTFDQFTEERRSSILTETLRRFSVDD
0.0877 s^−1 × 10^−3	0.96 × 10^3	NBD1 ΔF508: purified ΔF508 mutated recombinant murine NBD1 of CFTR (spanning sequence 389−673) (protein) TTGIIMENVTAFWEEGFGELLEKVQQSNGDRKHSSDENNVSFSHLCLVGNPVLKNINLNIEKGEMLAITGSTGSGKTSLLMLILGELEASEGIIKHSGRVSFCSQFSWIMPGTIKENIIGVSYDEYRYKSVVKACQLQQDITKFAEQDNTVLGEGGVTLSGGQRARISLARAVYKDADLYLLDSPFGYLDVFTEEQVFESCVCKLMANKTRILVTSKMEHLRKADKILILHQGSSYFYGTFSELQSLRPDFSSKLMGYDTFDQFTEERRSSILTETLRRFSVDD
